Screening results from PubChem.
GPR7 antag: GPR7 receptor antagonists, primary screen, cell-based, fluorescence, single concentration; GPR7-expressing cells, fluorescence antagonist assay; Neuropeptides B/W receptor type 1 (Homo sapiens), P48145; 290,000 compounds, 1.1% hits; inhibition, % at 4.4 µM; in the data active = inhibition above about 16%, passing the limit was not always enough;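 also: cells stimulated with the agonist NPW; 0% = agonist with vehicle and 100% = vehicle without agonist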
OX1R antag-1: antagonists of human orexin 1 receptor (OX1R). Orexin/Hypocretin receptor type 1 (Homo sapiens), O43613. OX1R-expressing cells, FRET antagonist read-out. inhibition, % at 6.6 µM. 330,000 compounds, 1.8% hits. AID 485270, 2010; in the data active = inhibition mostly above about 38%, no sharp cut-off; inactive = mostly below about 40%;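 also: 0% = agonist challenge alone and 100% = reference antagonist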
Target sequence (O43613 whole entry, looked up): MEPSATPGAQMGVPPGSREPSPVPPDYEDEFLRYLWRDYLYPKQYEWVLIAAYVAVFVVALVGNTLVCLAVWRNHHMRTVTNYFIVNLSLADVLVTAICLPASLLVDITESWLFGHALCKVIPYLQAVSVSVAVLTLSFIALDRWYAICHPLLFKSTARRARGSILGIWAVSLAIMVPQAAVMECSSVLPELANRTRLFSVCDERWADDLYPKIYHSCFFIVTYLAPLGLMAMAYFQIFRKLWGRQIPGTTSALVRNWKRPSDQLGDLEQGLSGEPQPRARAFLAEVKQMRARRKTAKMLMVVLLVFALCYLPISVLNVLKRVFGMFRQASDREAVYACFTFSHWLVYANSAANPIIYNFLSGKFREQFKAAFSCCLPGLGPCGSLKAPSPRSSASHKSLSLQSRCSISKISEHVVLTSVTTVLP
TAAR1 agonist: human TAAR1 agonists, primary screen, Fluo-8 calcium fluorescence, CHO RD-HGA16 cells; vehicle wells 0%, saturating PEA agonist 100%; activation, % at 3 µM; 360,000 compounds, 0.99% hits; AID 624467, 2012;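 active = activation above the mean activation of all test compounds in the run plus 3 SD, cut at about 38% in these data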
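Assay system: CHO-derived RD-HGA16 cells with stable Gα16 and human TAAR1; timing: 17-24 h seeding, 75 min 37 °C dye, 30 min RT; read-out: % activation from peak over basal fluorescence ratio, DMSO-to-PEA scaled; measured by: kinetic Fluo-8 calcium fluorescence; benchmarks: low control DMSO, high control PEA (EC100); doses: 3 µM single concentration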
CHO parental Ca: ATP-evoked calcium signal inhibitors, parental CHO, primary screen, counter-screen for OX1R antagonist project, cell-based, fluorescence, Fluo-8 calcium dye. AID 463079, 2010. 330,000 compounds, 0.63% hits. inhibition, % at 5.6 µM. parental CHO-K1, ATP-induced calcium, Fluo-8 fluorescence;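 active = inhibition above that plate's mean sample inhibition plus 3 SD, cut at about 26% in these data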;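 also: 0% = ATP-challenged DMSO wells and 100% = DMSO wells without ATP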
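Material: Parental CHO cells | Reagent: ATP | Compound dosing: Single nominal dose of 5.6 µM per compound | Detection: Intracellular calcium via Fluo-8 no-wash fluorescent dye | Read-out: % inhibition of ATP-induced calcium mobilization | Benchmarks: Low control ATP plus DMSO, high control DMSO only | Replicates: Singlicate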
OX1R antag-2: OX1R (HCRTR1) antagonists, primary screen, fluorescence, CHO/OX1R cells, Fluo-8 calcium, orexin A; Orexin/Hypocretin receptor type 1 (Homo sapiens), O43613; Fluo-8 calcium fluorescence; inhibition, % at 5 µM; 330,000 compounds, 0.43% hits;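 active = inhibition above its plate's threshold, mean inhibition of all tested compounds on the plate plus 3 SD, cut at about 37% in these data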;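 also: 0% = orexin A challenge wells and 100% = SB-334867-A antagonist wells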
TAAR1 antagonist: human TAAR1 antagonists, primary screen, Fluo-8 calcium fluorescence, CHO RD-HGA16 cells; Trace amine-associated receptor 1 (Homo sapiens), Q96RJ0; 360,000 compounds, 1.5% hits; inhibition, % at 3 µM; antagonist;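 active = inhibition above a per-plate cutoff, the mean inhibition of test compounds on that plate plus 3 SD, cut at about 49% in these data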;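 also: 0% = DMSO plus EC80 beta-PEA response and 100% = DMSO alone without agonist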
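System: CHO RD-HGA16 cells bearing hTAAR1. Reagent: EC80 β-phenethylamine stimulus. Schedule: seeding 17-24 h prior, 75-min 37 °C, 30-min RT dye loading. Signal: Fluo-8 intracellular calcium dye fluorescence, real-time kinetic reads. Read-out: % inhibition from peak post-agonist over basal fluorescence ratio. Benchmarks: vehicle wells and EC80 agonist wells. Replicates: n of 1.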
The depositor's hits bear a star; · = not tested or not shown. Hits are enriched below; roughly 4.6% of the tested compounds scored in any of these assays.

SMILES | GPR7 antag | OX1R antag-1 | TAAR1 agonist | CHO parental Ca | OX1R antag-2 | TAAR1 antagonist
Cc1cccc(N(C(=O)c2snc(C(N)=O)c2N)C(C(=O)NC2CCCC2)c2ccncc2)c1 (centres undefined) | -14 | 10 | -6 | -26 | -40 | -5
O=C(O)c1cccc(-c2ccc(/C=N/Nc3ccc([N+](=O)[O-])cc3)o2)c1 | 11 | 12 | 44* | 33* | 54* | 57*
CC[n+]1c(/C=C/c2ccc(OC)c(OC)c2)ccc2ccccc21 | -8 | 65* | 0 | -4 | -23 | -21
Cc1cccc2c1-c1sc(C(=O)Nc3nccs3)cc1CO2 | -7 | 50* | 5 | -5 | -2 | 11
COCCCNC(=O)c1ccc2c(=O)n(CC3CCCO3)c(=S)[nH]c2c1 (centres undefined) | 2 | 12 | 1 | -1 | -26 | -9
CN(C)c1ccc(C(CNS(=O)(=O)c2ccc3ccccc3c2)N2CCOCC2)cc1 (centres undefined) | · | 17 | 3 | -14 | -29 | -6
COc1cc(OC)cc(C(=O)Nc2nc(CC(=O)NCc3ccccc3OC)cs2)c1 | · | 13 | 6 | -22 | -30 | 56*
CCOc1ccc(N2C(=O)CC(SC(=NC)Nc3ccc(F)cc3)C2=O)cc1 (centres undefined) | -16 | -8 | 12 | -7 | -12 | 31
Cc1ccc(C)c(NS(=O)(=O)c2cc(C(=O)NCc3ccncc3)ccc2C)c1 | 8 | 18 | 3 | -28 | -2 | 11
CC(OC(=O)c1ccc2c(c1)S(=O)(=O)c1ccccc1C2=O)C(N)=O (centres undefined) | 6 | 71* | 2 | -5 | 0 | 9
COc1cc(/C=N/Nc2nncn2/N=C/c2ccc(O)c(OC)c2)ccc1O | 0 | 68* | 5 | -11 | -15 | 6
Cc1ccc(C(=O)N(CC(=O)NC2CCCC2)c2ccccc2C)s1 | -4 | 25 | 0 | -23 | 0 | -7
COc1ccc(CNC(=O)CN2C(=O)c3ccc([N+](=O)[O-])cc3C2=O)cc1 | 2 | 76* | 6 | -12 | -22 | -7
COc1ccc(/C=C/C(=O)c2cc(F)ccc2OC(=O)c2ccccc2OC)cc1OC | 17* | · | 10 | · | · | 7
O=C(NCCc1ccccc1)c1ccc(NC(=O)c2cccnc2)cc1 | -13 | · | 11 | · | · | -4
CS(=O)(=O)N(CC(=O)NCc1ccncc1)c1cc(Cl)ccc1Cl | -5 | 25 | 2 | 6 | -19 | -2
FC(F)(F)c1ccccc1CN1CCN(C2CCCCCC2)CC1 | 20* | 10 | 8 | -15 | -30 | 3
CC(=O)N[C@@H](Cc1c[nH]c2ccccc12)C(=O)OCC(=O)Nc1ccc(Cl)c(S(=O)(=O)N(C)C)c1 | 10 | 54* | 11 | 5 | 23 | 19
CSc1ccc2c(c1)C(N1CCN(C)CC1)Cc1ccccc1S2 (centres undefined) | 35* | 9 | 13 | 12 | 20 | 36
CC(C)N(C(=O)CSc1nc2ccccc2n1Cc1ccccc1)C(C)C | -12 | 32 | 3 | -17 | -33 | 3
COc1cc(-c2nc3ccccn3c2NCc2ccccc2)ccc1SC1CCCCC1 | · | 23 | · | 62* | -10 | ·
CCCOc1ccccc1NC(=O)c1ccc([N+](=O)[O-])cc1 | -16 | 14 | 13 | -30 | -7 | -6
c1ccc(Nc2nc3ccccc3n3cnnc23)cc1 | -10 | 59* | -2 | -2 | 5 | 1
CC(C)Oc1cccc(C(=O)Nc2nnc([C@H]3C[C@H](O)[C@@H](CO)O3)s2)c1 | · | · | 1 | · | · | 6
COCCCNCCCOc1ccc(C(C)(C)c2ccccc2)cc1 | 1 | 5 | 30 | -9 | -14 | -22
SMILES | GPR7 antag | OX1R antag-1 | TAAR1 agonist | CHO parental Ca | OX1R antag-2 | TAAR1 antagonist
CN(C)c1ccc(C#Cc2ccc3cc(CCCO)oc(=O)c3c2)cc1 | · | 0 | 11 | -3 | -3 | 3
CCOC(=O)C1CCN(C(=O)COC(=O)c2ccccc2C(=O)c2ccc(Cl)cc2)CC1 | · | 6 | 1 | -22 | -24 | -9
CC(=O)Nc1ccc(S(=O)(=O)N(Cc2ccccc2)c2ccccc2)cc1 | -5 | 66* | 3 | -10 | 8 | 5
COc1ccc(-c2noc(CSc3nnc(Cc4ccccc4)n3-c3cccc(C)c3)n2)cc1OC | -1 | 39* | 5 | -12 | 3 | 11
Cc1ccc(/C=N/NC(=O)c2nnn(-c3nonc3N)c2-c2ccccc2)o1 | -1 | 10 | 43* | -12 | 9 | -8
O=C(Nc1ccccc1)Nc1cccc(-c2nnco2)c1 | -6 | 14 | 44* | -9 | -39 | -6
COc1ccc([C@H]2CC(=O)C=C(c3ccc(OC)cc3OC)C2)cc1 | · | 3 | 8 | -17 | -12 | 20
CCOC(=O)c1ccc(NC(=O)c2nc[nH]c2C(=O)N(C)Cc2ccccc2)cc1 | · | 57* | 6 | -18 | -7 | 48
O=C(NCc1cccc(C(F)(F)F)c1)c1cccc2c1C(=O)c1ccc(N3CCC(Cc4ccccc4)CC3)cc1S2(=O)=O | · | 6 | · | 27 | 49 | ·
CCOC(=O)CSc1nc2c(c(-c3ccc(C)o3)c1C#N)CCCC2 | -7 | 15 | 8 | 33* | -32 | 42
C=CCn1c(O)c(N=Nc2ccccc2O)c2ccccc21 | · | 6 | 6 | 67* | 77* | 5
CC(C)OC(=O)CC1C(=O)NCCN1C(=O)COc1ccc(C(C)(C)C)cc1 (centres undefined) | -5 | 21 | -1 | -12 | -19 | 5
Cc1ccc(/C=C2/NC(=O)N(Cc3ccccc3)C2=O)s1 | 2 | 2 | 40* | 21 | 20 | 35
CC(=O)Nc1ccc(S(=O)(=O)NCCc2ccc(F)cc2)cc1 | -14 | 10 | 4 | -5 | -12 | 5
CN(Cc1cccc2cnccc12)C(=O)CCc1nnc(CCc2ccccc2)o1 | -8 | 23 | 11 | -22 | -22 | -1
COC(=O)Cn1c(=NC(=O)c2cc(OC)cc(OC)c2)sc2cc(OC)ccc21 | 3 | 20 | 6 | -4 | -15 | 4
Cc1ccccc1C(=O)N1CCN(c2ccc(NC(=O)CSc3ccc(Cl)cc3)cc2)CC1 | 6 | 23 | 14 | 31* | 13 | 53*
CCN(CC)S(=O)(=O)c1cc(NC(=O)CSc2nc3c(cc2C#N)C(=O)CC(C)(C)C3)ccc1C | -8 | 3 | 0 | -25 | -21 | 4
Cc1c(C(=O)N2CC[C@@H](N3CCC(O)CC3)[C@H](O)C2)[nH]c2ccc(Cl)cc12 | -4 | 13 | 1 | -5 | 10 | -23
O=S(=O)(Nc1nc2ccccc2nc1Cl)c1cccc(C(F)(F)F)c1 | -16 | 50* | 2 | 6 | -17 | -5
